Calls of active or inactive are those of the source. The rule behind the calls is not given here.
Assays:
[1] = target: Fibroblast growth factor receptor 1 (Homo sapiens, UniProt P11362); assay: Inhibition of human FGFR1 expressed in baculovirus insect cell system
[2] = target: Mitogen-activated protein kinase 14 (Homo sapiens, UniProt Q16539); assay: Inhibition of human P38alpha expressed in baculovirus insect cell system
[3] = Inhibition of human IRK expressed in baculovirus insect cell system
Cyclin-dependent kinase = assay: Inhibition of human CDK expressed in baculovirus insect cell system
[4] = target: Serine/threonine-protein kinase Chk1/2 (Homo sapiens, UniProt O96017+O14757); assay: Inhibition of human CHK1/2 expressed in baculovirus insect cell system
[5] = target: Tyrosine-protein kinase Fyn (Homo sapiens, UniProt P06241); assay: Inhibition of human Fyn kinase expressed in baculovirus insect cell system
[6] = Half life in Sprague-Dawley rat at 1 mg/kg, iv; format: ADME, organism-based; design: dose 1 mg/kg, route intravenous; details: in vivo
Outline: (§1)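 Rat PK: iv dose into lateral tail vein in 3% DMSO/30% solutol/67% PBS; oral gavage in 50% Tween 80/40% propylene carbonate/10% propylene glycol, rats fasted overnight before oral dosing. Serial tail-vein blood at seven times over 6 h into heparinized tubes. Plasma protein-precipitated with acetonitrile, analysed with internal standard by LC-MS/MS. Bioavailability from iv versus po AUCs.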

[7] = AUC in Sprague-Dawley rat at 1 mg/kg, iv; format: ADME, organism-based; design: dose 1 mg/kg, route intravenous; details: plasma
Outline: (§2)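 Single intravenous dose into the lateral tail vein in 3% DMSO, 30% solutol and 67% phosphate-buffered saline. Serial heparinized blood samples were taken from the lateral tail vein at seven times over 6 h. Plasma was separated by centrifugation, deproteinized with acetonitrile and analysed for drug against an internal standard by LC-MS/MS.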

[8] = Volume of distribution in Sprague-Dawley rat at 1 mg/kg, iv; format: ADME, organism-based; design: dose 1 mg/kg, route intravenous; details: in vivo; outline: as §1
[9] = Clearance in Sprague-Dawley rat at 1 mg/kg, iv; format: ADME, organism-based; design: dose 1 mg/kg, route intravenous; details: in vivo; outline: as §1
[10] = AUC in Sprague-Dawley rat at 5 mg/kg, po; format: ADME, organism-based; design: dose 5 mg/kg, route oral; details: plasma
Outline: (§3)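 Rats were fasted overnight, then dosed by oral gavage in 50% Tween 80, 40% propylene carbonate and 10% propylene glycol. Serial heparinized blood samples were taken from the lateral tail vein at seven times over 6 h. Plasma was deproteinized with acetonitrile and analysed for drug against an internal standard by LC-MS/MS.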

[11] = Cmax in Sprague-Dawley rat at 5 mg/kg, po; format: ADME, organism-based; design: dose 5 mg/kg, route oral; details: in vivo; outline: as §1
[12] = Half life in Sprague-Dawley rat at 5 mg/kg, po; format: ADME, organism-based; design: dose 5 mg/kg, route oral; details: in vivo; outline: as §1
[13] = Oral bioavailability in Sprague-Dawley rat at 5 mg/kg; format: ADME, organism-based; details: in vivo; outline: as §1
[14] = Metabolic stability in rat liver S9 fraction after 2 hrs in presence of NADPH; format: ADME, subcellular; details: read-out: Stability
Outline: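 Incubated 2 h in rat liver S9 preparation with NADPH; percent parent remaining reported.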

SH-SY5Y = assay: Neuroprotective activity against human SH-SY5Y cells assessed as inhibition of MPP+-induced cell death; format: functional, cell-based
Mus musculus [15] = assay: Inhibition of MPTP-induced increase in pMKK4 levels in mouse at 6.7 mg/kg, po administered 2 hrs before MPTP challenge followed by 40 mg/kg, sc 2 hrs after MPTP challenge; format: functional; design: Activity: scale not given: the % may be the effect or the level left
Outline: (§4)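 Mice dosed orally at 6.7 mg/kg 2 h before and 2 h after MPTP (40 mg/kg sc). Substantia nigra dissected 2 h after second dose; pMKK4 measured by immunoblot against treated and control groups. Plasma drug levels taken 2 h after dosing (4 h post-MPTP).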

[16] = Plasma concentration in mouse at 6.7 mg/kg, po administered 2 hrs before MPTP challenge followed by 40 mg/kg, sc 2 hrs after MPTP challenge; format: ADME, organism-based; details: other: po followed by sc; outline: as §4
Mus musculus [17] = assay: Neuroprotective activity against MPTP-induced loss of striatal dopamine markers in po dosed mouse administered twice daily; format: functional, organism-based
Outline: (§5)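 Mouse MPTP neurotoxicity: low dose 20 mg/kg sc, assessing striatal DA terminals by GBR-12935 binding; high dose 40 mg/kg sc, assessing striatal DA markers and substantia nigra cell bodies by TH immunoreactivity. Test compounds given orally, q.d. or b.i.d.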

[18] = target: T1, Mitogen-activated protein kinase kinase kinase 9 (Homo sapiens, UniProt P80192); assay: Inhibition of GST-fused human MLK1 expressed in CHO cells assessed as MKK4 phosphorylation; format: cell-based
T1 sequence (P80192 whole entry, the tested form may be a part): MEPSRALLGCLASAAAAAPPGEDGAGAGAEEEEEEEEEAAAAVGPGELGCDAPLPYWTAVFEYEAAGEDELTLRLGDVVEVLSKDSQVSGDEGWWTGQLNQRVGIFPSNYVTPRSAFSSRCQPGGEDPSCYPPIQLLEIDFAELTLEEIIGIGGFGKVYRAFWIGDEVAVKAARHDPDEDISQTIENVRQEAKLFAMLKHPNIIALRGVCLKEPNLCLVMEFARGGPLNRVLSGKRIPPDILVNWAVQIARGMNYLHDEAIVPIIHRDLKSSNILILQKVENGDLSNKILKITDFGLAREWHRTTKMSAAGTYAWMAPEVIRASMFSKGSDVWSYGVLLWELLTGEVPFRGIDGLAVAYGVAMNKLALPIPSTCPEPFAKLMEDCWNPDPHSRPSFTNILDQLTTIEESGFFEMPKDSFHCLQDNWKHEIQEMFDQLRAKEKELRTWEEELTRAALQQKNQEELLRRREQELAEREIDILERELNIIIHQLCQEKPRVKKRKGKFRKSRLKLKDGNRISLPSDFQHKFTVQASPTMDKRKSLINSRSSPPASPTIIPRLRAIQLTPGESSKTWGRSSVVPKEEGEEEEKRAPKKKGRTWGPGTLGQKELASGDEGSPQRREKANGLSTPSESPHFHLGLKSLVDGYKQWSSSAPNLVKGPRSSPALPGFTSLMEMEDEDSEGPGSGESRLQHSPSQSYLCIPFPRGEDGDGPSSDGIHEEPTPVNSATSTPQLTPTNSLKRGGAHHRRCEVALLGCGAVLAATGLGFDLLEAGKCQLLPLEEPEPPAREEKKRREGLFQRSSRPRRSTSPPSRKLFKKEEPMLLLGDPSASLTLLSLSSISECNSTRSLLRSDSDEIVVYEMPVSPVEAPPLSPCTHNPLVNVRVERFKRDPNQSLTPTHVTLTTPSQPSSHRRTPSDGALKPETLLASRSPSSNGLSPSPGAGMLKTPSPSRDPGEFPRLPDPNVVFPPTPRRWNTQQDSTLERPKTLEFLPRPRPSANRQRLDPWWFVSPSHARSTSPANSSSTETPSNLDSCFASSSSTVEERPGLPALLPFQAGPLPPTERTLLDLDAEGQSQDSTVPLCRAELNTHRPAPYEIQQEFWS
Outline: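 CHO cells transfected with MLK1 plus dominant-negative MKK4 cDNA; phospho-MKK4 quantified by ELISA; IC50 derived.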

[19] = target: Mitogen-activated protein kinase kinase kinase 10 (Homo sapiens, UniProt Q02779); assay: Inhibition of human MLK2 expressed in baculovirus insect cell system
Outline: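 GST fusions of human MLK kinase domains from baculovirus (50 ng MLK1_KD, 150 ng MLK2_KD/LZ, 100 ng MLK3_KD), substrate 500 µg/mL myelin basic protein. Buffer 20 mM Hepes pH 7.2, 5 mM EGTA, 15 mM MgCl2, 1 mM DTT, 25 mM β-glycerophosphate, 0.1% BSA, 2% DMSO. […] 15 min at 37 °C, TCA precipitation, scintillation counting. IC50 by variable-slope sigmoidal fit, average of duplicates within 20%.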

[20] = target: High affinity nerve growth factor receptor (Homo sapiens, UniProt P04629); assay: Inhibition of human TrkA expressed in baculovirus insect cell system
[21] = target: c-Jun N-terminal kinase, JNK (Homo sapiens, UniProt P45983+P53779+P45984); assay: Inhibition of human JNK expressed in baculovirus insect cell system
[22] = target: T2, Dual specificity mitogen-activated protein kinase kinase 4 (Homo sapiens, UniProt P45985); assay: Inhibition of human MKK4/7 expressed in baculovirus insect cell system
T2 sequence (P45985 whole entry): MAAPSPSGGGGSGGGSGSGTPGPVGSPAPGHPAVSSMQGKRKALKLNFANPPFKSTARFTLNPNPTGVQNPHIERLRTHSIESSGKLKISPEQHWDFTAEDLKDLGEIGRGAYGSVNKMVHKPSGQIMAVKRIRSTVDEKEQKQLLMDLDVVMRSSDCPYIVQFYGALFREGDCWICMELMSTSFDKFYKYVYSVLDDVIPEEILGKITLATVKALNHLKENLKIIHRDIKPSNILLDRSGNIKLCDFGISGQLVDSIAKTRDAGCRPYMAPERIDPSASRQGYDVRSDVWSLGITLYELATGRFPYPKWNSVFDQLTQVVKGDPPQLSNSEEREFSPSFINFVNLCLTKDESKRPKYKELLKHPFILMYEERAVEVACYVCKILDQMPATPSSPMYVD

Protein kinase C (PKC) = assay: Inhibition of human PKC expressed in baculovirus insect cell system
[23] = target: Vascular endothelial growth factor receptor 1 (Homo sapiens, UniProt P17948); assay: Inhibition of human VEGFR1 expressed in baculovirus insect cell system
Vascular endothelial growth factor receptor 1, sequence (P17948 whole entry): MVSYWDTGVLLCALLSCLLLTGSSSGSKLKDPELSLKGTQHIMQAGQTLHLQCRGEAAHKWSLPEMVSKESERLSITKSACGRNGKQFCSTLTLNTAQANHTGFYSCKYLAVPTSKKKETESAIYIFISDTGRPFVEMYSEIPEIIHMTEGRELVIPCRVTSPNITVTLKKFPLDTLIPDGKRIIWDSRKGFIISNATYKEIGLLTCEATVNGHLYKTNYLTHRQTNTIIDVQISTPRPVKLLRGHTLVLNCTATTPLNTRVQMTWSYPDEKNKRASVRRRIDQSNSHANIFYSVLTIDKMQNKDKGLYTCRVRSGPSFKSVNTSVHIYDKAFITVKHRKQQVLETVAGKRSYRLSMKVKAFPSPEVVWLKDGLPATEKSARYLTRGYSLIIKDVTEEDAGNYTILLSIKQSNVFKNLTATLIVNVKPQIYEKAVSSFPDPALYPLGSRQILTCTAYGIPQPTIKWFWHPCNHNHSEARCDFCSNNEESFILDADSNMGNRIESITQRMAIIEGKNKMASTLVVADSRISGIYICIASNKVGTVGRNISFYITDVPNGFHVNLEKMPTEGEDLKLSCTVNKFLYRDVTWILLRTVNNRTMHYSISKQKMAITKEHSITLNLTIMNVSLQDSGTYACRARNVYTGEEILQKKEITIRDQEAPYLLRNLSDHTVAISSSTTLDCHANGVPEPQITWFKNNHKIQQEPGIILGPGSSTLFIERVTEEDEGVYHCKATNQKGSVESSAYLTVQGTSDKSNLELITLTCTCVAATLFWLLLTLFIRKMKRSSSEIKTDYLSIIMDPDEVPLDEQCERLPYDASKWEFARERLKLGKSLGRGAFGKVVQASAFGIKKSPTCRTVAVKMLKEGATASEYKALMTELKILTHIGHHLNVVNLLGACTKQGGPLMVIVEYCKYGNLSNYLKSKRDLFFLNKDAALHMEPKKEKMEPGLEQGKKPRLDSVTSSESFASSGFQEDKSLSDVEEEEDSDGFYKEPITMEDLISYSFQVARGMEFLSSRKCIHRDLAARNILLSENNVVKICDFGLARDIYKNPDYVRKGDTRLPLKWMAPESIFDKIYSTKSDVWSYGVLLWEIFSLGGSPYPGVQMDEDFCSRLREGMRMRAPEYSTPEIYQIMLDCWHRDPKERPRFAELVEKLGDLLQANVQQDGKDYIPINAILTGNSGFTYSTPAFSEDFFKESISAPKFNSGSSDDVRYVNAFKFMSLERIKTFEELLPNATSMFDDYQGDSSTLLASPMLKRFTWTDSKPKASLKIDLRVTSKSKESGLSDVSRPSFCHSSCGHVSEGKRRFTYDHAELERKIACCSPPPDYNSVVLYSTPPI

[24] = target: Vascular endothelial growth factor receptor 2 (Homo sapiens, UniProt P35968); assay: Inhibition of human VEGFR2 expressed in baculovirus insect cell system
[25] = target: Vascular endothelial growth factor receptor 3 (Homo sapiens, UniProt P35916); assay: Inhibition of human VEGFR3 expressed in baculovirus insect cell system
Vascular endothelial growth factor receptor 3, sequence (P35916 whole entry, the tested form may be a part): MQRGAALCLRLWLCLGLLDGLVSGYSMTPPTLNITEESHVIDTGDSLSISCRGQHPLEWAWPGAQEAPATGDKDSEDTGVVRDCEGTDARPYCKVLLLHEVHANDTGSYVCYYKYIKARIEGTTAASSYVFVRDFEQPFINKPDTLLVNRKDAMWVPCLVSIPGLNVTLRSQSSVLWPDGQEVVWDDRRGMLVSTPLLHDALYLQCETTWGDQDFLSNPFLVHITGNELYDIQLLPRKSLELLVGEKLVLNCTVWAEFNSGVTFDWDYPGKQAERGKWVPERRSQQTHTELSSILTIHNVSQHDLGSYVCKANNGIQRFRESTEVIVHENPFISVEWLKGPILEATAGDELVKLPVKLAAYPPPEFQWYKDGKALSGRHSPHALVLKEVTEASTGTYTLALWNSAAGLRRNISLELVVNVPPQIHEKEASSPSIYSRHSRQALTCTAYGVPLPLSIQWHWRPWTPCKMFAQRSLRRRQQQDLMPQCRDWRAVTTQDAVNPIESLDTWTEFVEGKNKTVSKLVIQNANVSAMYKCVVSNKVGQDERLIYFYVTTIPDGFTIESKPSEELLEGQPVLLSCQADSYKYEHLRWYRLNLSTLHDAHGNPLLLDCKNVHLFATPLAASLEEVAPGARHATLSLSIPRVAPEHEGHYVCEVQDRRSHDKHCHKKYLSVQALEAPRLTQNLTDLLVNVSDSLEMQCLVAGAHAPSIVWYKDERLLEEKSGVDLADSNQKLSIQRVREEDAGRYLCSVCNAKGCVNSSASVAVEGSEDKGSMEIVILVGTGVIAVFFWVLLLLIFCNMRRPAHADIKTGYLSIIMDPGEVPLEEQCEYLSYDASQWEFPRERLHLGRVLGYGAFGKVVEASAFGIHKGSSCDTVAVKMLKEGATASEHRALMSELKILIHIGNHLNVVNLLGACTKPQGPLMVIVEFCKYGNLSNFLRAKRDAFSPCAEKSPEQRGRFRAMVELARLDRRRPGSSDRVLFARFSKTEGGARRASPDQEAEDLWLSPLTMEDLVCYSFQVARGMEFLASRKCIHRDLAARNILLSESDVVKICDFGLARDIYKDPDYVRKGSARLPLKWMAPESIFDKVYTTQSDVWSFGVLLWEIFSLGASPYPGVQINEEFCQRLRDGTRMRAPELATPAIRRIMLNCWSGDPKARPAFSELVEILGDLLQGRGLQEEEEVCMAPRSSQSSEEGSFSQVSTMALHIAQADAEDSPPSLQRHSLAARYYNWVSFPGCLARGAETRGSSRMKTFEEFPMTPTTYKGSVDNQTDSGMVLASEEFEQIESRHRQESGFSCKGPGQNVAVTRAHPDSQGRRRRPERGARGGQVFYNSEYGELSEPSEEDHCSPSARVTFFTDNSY

[26] = target: T1, Mitogen-activated protein kinase kinase kinase 9; assay: Inhibition of GST-fused human MLK1
Outline: (§6)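 GST fusions of human MLK kinase domains from baculovirus (50 ng MLK1_KD, 150 ng MLK2_KD/LZ, 100 ng MLK3_KD), substrate 500 µg/mL myelin basic protein. Buffer 20 mM Hepes pH 7.2, 5 mM EGTA, 15 mM MgCl2, 1 mM DTT, 25 mM β-glycerophosphate, 0.1% BSA, 2% DMSO.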

[27] = target: Mitogen-activated protein kinase kinase kinase 11 (Homo sapiens, UniProt Q16584); assay: Inhibition of GST-fused human MLK3; outline: as §6
Mitogen-activated protein kinase kinase kinase 11, sequence (Q16584 whole entry, the tested form may be a part): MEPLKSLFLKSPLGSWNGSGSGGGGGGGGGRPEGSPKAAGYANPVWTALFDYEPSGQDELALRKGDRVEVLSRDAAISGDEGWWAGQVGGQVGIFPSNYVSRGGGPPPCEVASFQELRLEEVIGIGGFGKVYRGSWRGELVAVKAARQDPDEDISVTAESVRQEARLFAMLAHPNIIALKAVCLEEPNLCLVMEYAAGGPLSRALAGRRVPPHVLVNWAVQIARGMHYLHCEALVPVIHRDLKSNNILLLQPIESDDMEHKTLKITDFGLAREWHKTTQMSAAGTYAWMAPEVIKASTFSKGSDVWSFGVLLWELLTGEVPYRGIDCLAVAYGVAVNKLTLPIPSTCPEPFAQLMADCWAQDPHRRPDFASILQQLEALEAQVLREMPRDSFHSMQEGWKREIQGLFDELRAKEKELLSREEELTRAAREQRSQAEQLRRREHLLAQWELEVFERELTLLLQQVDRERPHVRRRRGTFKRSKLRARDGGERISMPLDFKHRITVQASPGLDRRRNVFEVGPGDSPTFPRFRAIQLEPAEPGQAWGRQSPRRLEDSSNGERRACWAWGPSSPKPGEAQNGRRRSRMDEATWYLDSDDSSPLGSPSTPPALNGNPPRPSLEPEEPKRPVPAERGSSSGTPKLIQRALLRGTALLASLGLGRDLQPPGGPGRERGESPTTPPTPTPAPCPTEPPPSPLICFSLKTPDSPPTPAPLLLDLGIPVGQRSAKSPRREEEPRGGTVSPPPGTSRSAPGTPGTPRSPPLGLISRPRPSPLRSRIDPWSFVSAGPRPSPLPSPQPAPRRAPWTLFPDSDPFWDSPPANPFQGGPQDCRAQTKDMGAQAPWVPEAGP

Mus musculus [28] = assay: Inhibition of MPTP-induced increase in pMKK4 levels in mouse at 1 mg/kg, sc administered 2 hrs before MPTP challenge followed by 10 mg/kg, sc 2 hrs after MPTP challenge
[29] = target: Tyrosine-protein kinase Lck (Homo sapiens, UniProt P06239); assay: Inhibition of human Lck expressed in baculovirus insect cell system
[30] = Half life in Sprague-Dawley rat at 2 mg/kg, iv; format: ADME, organism-based; design: dose 2 mg/kg, route intravenous; details: in vivo; outline: as §1
[31] = AUC in Sprague-Dawley rat at 2 mg/kg, iv; format: ADME, organism-based; design: dose 2 mg/kg, route intravenous; details: plasma; outline: as §2
[32] = Volume of distribution in Sprague-Dawley rat at 2 mg/kg, iv; format: ADME, organism-based; design: dose 2 mg/kg, route intravenous; details: in vivo; outline: as §1
[33] = Clearance in Sprague-Dawley rat at 2 mg/kg, iv; format: ADME, organism-based; design: dose 2 mg/kg, route intravenous; details: in vivo; outline: as §1
[34] = AUC in Sprague-Dawley rat at 4 mg/kg, po; format: ADME, organism-based; design: dose 4 mg/kg, route oral; details: plasma; outline: as §3
[35] = Cmax in Sprague-Dawley rat at 4 mg/kg, po; format: ADME, organism-based; design: dose 4 mg/kg, route oral; details: in vivo
[36] = Half life in Sprague-Dawley rat at 4 mg/kg, po; format: ADME, organism-based; design: dose 4 mg/kg, route oral; details: in vivo
[37] = Oral bioavailability in Sprague-Dawley rat at 4 mg/kg; format: ADME, organism-based; details: in vivo; outline: as §1
Mus musculus [38] = assay: Neuroprotective activity against MPTP-induced loss of striatal dopamine markers in mouse at 2 mg/kg, po administered once daily; format: functional, organism-based; design: dose 2 mg/kg; outline: as §5
Mus musculus [39] = assay: Neuroprotective activity against MPTP-induced loss of substantia nigra dopamine cell bodies in mouse at 2 mg/kg, po administered once daily; format: functional, organism-based; design: dose 2 mg/kg; outline: as §5
[40] = target: Platelet-derived growth factor receptor beta (Homo sapiens, UniProt P09619); assay: Inhibition of human PDGFRbeta expressed in baculovirus insect cell system

Mitogen-activated protein kinase 14, sequence (Q16539 whole entry): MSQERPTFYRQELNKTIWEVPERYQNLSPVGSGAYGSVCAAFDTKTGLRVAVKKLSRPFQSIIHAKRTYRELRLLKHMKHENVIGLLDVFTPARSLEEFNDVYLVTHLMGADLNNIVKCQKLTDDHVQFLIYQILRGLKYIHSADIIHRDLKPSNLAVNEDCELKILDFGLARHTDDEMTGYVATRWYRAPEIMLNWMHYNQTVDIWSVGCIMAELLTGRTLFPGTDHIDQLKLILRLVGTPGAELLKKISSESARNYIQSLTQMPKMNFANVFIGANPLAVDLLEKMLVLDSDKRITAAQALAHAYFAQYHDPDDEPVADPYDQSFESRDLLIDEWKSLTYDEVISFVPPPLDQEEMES

## CC(C)Oc1ccc2c(c1)CCc1c-2c2c(c3c4ccccc4n(CCO)c13)CNC2=O
[1]
  IC50: > 10 µM
[2]
  IC50: > 10 µM
[3]
  IC50: > 10 µM
Cyclin-dependent kinase
  IC50: > 10 µM
[4]
  IC50: > 10 µM
[5]
  IC50: 1.19 µM
[6]
  half-life: 48 min
[7]
  AUC: 579 ng·h/mL
[8]
  Vd: 2 L/kg
[9]
  clearance: 28 mL/min/kg
[10]
  AUC: 1070 ng·h/mL
[11]
  Cmax: 339 ng/mL
[12]
  half-life: 66 min
[13]
  bioavailability: 37%
[14]
  remaining at 2 h: 44%
SH-SY5Y
  IC50: 0.043 µM
Mus musculus [15]
  Activity: 64%
[16]
  concentration at 2 h: 580 nM
Mus musculus [17]
  Activity: Active
[18]
  IC50: 0.033 µM
[19]
  IC50: 1.86 µM
[20]
  IC50: 1.05 µM
[21]
  IC50: > 30 µM
[22]
  IC50: > 3 µM
Protein kinase C (PKC)
  IC50: > 6 µM
[23]
  IC50: > 10 µM
[24]
  IC50: 3.38 µM
[25]
  IC50: 2.46 µM
[26]
  IC50: 0.026 µM
[27]
  IC50: 0.065 µM

## CCSCc1ccc2c(c1)c1c3c(c4c5cc(CSCC)ccc5n5c4c1n2[C@H]1C[C@](O)(C(=O)OC)[C@]5(C)O1)CNC3=O [CEP-1347]
SH-SY5Y
  IC50: 0.0053 µM
[18]
  IC50: 0.072 µM
[23]
  IC50: 0.209 µM
[24]
  IC50: 0.043 µM
[25]
  IC50: 0.039 µM
[27]
  IC50: 0.064 µM
Mus musculus [28]
  inhibition (INH): 45%

## COc1ccc2c(c1)CCc1c-2c2c(c3c4ccccc4n(CCO)c13)CNC2=O
[1]
  IC50: > 10 µM
[2]
  IC50: > 10 µM
[3]
  IC50: > 10 µM
Cyclin-dependent kinase
  IC50: > 10 µM
[4]
  IC50: > 10 µM
[29]
  IC50: 6.4 µM
[5]
  IC50: 3.4 µM
[30]
  half-life: 36 min
[31]
  AUC: 1730 ng·h/mL
[32]
  Vd: 0.9 L/kg
[33]
  clearance: 19 mL/min/kg
[34]
  AUC: 1990 ng·h/mL
[35]
  Cmax: 572 ng/mL
[36]
  half-life: 84 min
[37]
  bioavailability: 57%
[14]
  remaining at 2 h: 44%
SH-SY5Y
  IC50: 0.032 µM
Mus musculus [15]
  inhibition (INH): 68%
[16]
  concentration at 2 h: 250 nM
Mus musculus [38]
  Activity: Active
Mus musculus [39]
  Activity: Active
[40]
  IC50: > 10 µM
[18]
  IC50: 0.127 µM
[19]
  IC50: 1.58 µM
[20]
  IC50: 1.27 µM
[21]
  IC50: > 30 µM
[22]
  IC50: > 3 µM
Protein kinase C (PKC)
  IC50: > 10 µM
[23]
  IC50: > 10 µM
[24]
  IC50: 4.71 µM
[25]
  IC50: > 10 µM
[26]
  IC50: 0.103 µM
[27]
  IC50: 0.055 µM
